Screens as filed in PubChem.
Rows were chosen to be rich in hits. Some 2.8% of all compounds tested hit in one or more screens of this group.
Rad51 HR inh – human RAD51 strand exchange inhibitors, primary screen, biochemical, fluorescence; DNA repair protein RAD51 homolog 1 (Homo sapiens), Q06609; hRad51 DNA strand exchange, fluorescence dequenching; inhibition, % at 10 µM; 0.085% of 200,000 active; AID 1385, 2008;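 active = inhibition above 40% at the single screening dose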;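 note: 0% = DMSO control wells and 100% = blanks with heterologous ssDNA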
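Material: Human Rad51 nucleoprotein filaments preassembled on unlabelled ssDNA | Also added: Labelled 47-mer dsDNA for strand exchange | Dosing: Single dose, 10 µM final compound | Schedule: 30-min compound preincubation and 15-min exchange, both room temperature | Technique: Fluorescence dequenching at 485/520 nm | Measure: Percent inhibition relative to plate controls and blanks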
NPY Y1 blocker – NPY-Y1 receptor antagonists, primary screen, cell-based; Neuropeptide Y receptor type 1 (Homo sapiens), P25929; HEK293-CNG Y1 cells, membrane potential fluorescence; NPY at EC95, then isoproterenol; inhibition, % at 3.6 µM; 1% of 200,000 active; AID 1040, 2008;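 active = inhibition above the campaign mean inhibition of all tested compounds plus 3 SD, cut at about 20% in these data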;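 note: 0% = DMSO wells given NPY plus isoproterenol and 100% = isoproterenol alone without NPY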
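Material: HEK293 cells with Y1 receptor plus CNG channel; times: compound incubation 1 h at room temperature, readout 45 min post-stimulation; signal: fluorescence, membrane potential probe; read-out basis: fluorescence ratio normalized to % inhibition between controls; benchmarks: full-block control isoproterenol-only wells, zero-block control NPY plus isoproterenol wells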
Measles CPE – compounds protecting cells from measles virus cytopathic effect, primary screen, measles RdRp inhibitor project, single point, MLSMR library, absorbance; Measles virus-infected cells, CPE protection; protection (pct of control), % at 4 µM; 1.5% of 140,000 active; in the data active = protection mostly above about 24%, no sharp cut-off; inactive = mostly below about 26%
NPY1 pot ag – NPY-Y1 receptor potentiators or agonists, primary screen, cell-based; 0.37% of 220,000 active; activation, % at 3.6 µM; Neuropeptide Y receptor type 1 (Homo sapiens), P25929; NPY-Y1 expressing cells, potentiator/agonist activation; in the data active = activation above about 33%, passing the limit was not always enough;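 note: cells stimulated with NPY at EC10 then isoproterenol at EC100; 0% = low agonist plus stimulus and 100% = saturating agonist plus stimulus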
NPY-Y2 antag – NPY-Y2 receptor antagonists, primary screen, cell-based; Neuropeptide Y receptor type 2 (Homo sapiens), P49146; NPY-Y2 expressing cells, antagonist mode; inhibition, % at 2.7 µM; 0.99% of 140,000 active; AID 793, 2007; in the data active = inhibition above about 17%;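 note: 0% = vehicle with agonist challenge and 100% = reference antagonist with challenge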
Target sequence (P49146 whole entry, looked up): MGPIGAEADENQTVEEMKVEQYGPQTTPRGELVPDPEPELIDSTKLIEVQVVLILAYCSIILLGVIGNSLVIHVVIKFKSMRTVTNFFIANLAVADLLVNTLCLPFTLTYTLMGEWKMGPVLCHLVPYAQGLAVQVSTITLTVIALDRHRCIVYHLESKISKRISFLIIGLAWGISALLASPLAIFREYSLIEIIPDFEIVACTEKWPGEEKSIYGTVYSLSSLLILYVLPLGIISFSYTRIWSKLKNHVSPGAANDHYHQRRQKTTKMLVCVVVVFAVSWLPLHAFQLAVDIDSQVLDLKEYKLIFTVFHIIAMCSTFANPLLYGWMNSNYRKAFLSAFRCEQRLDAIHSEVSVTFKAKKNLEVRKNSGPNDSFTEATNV
NPY-Y2 PAM-ag – NPY-Y2 potentiators or agonists, primary screen, cell-based; 0.45% of 220,000 active; Neuropeptide Y receptor type 2 (Homo sapiens), P49146; AID 1359, 2008; activation, % at 3.6 µM; cells expressing NPY-Y2, potentiator/agonist read-out; in the data active = activation above about 27%;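 note: cells stimulated with NPY near EC25 plus isoproterenol at EC100; 0% = vehicle plus submaximal agonist and 100% = vehicle plus saturating agonist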
An asterisk follows results filed as active; . = no result shown.

SMILES	Rad51 HR inh	NPY Y1 blocker	Measles CPE	NPY1 pot ag	NPY-Y2 antag	NPY-Y2 PAM-ag
O=c1c2sccc2nc(SCc2ccc([N+](=O)[O-])cc2)n1Cc1ccccn1	9	7	5	2	6	5
CCn1c(SCC(=O)N2CCN(C(=O)c3ccco3)CC2)nnc1C(C)C	.	-1	.	5	.	-14
CCc1ccc(N(C(=O)c2csnn2)C(C(=O)NCc2ccccc2)c2ccco2)cc1 (centres undefined)	4	2	35*	0	6	5
CCC(C)OC(=O)C1=C(C)NC2=C(C(=O)C(C(=O)OC)C(C)C2)C1c1ccc(N(C)C)cc1 (centres undefined)	0	-1	58*	18	-1	8
c1ccc2c(c1)nc(N1CCCCC1)c1ccccc12	-14	.	.	-23	.	-44
CCOC(=O)N1CCC(Nc2nc3ccccc3n3nnnc23)CC1	.	2	34*	-3	4	4
C[n+]1ccc(C(=O)N/N=C/c2ccco2)cc1	8	2	60*	2	2	15
COc1ccc2nc3cc(Cl)ccc3c(Nc3cc(C(C)C)c(O)cc3C)c2c1	7	.	.	62*	.	59*
COC(=O)[C@@]1(Cc2ccccc2)[C@@H]2C(=CC(=O)[C@H]2CC(=O)C(=O)N(C)C)CN1C(=O)c1ccccc1	6	-3	82*	-56	2	-9
COc1ccccc1-c1ccc(SCC(=O)NCCc2ccccc2)nn1	9	1	.	-12	.	-1
O=C(Nc1ccc(Cl)cc1)C1C2CCC3C(CCC21)C3(Cl)Cl (centres undefined)	0	12	3	0	4	-2
Cc1ccccc1N=C1NC(=O)/C(=C/c2cccn2-c2cccc(C(=O)O)c2)S1	-7	8	.	-3	.	2
CN(C)c1ccc(N=Nc2ccccc2C(=O)OCC(=O)NCC2CCCCC2)cc1	13	-13	5	59*	-5	54*
Cc1ccc(S(=O)(=O)NCCC(=O)Nc2cccc(Cl)c2)cc1	.	8	32	8	-2	10
COc1ccc(-n2ncc3c(NCCCn4ccnc4)ncnc32)cc1	1	2	66*	-13	2	-6
CC1(C)C(N(O)C(=O)Nc2ccc(Cl)cc2)N(c2ccc(Cl)cc2)C(=O)N1CC(=O)NN (centres undefined)	0	-8	29	41*	0	43*
COc1ccc(OC)c2c(C)cc(N3CCN(C(=O)c4ccc(Cl)cc4)CC3)nc12	.	2	56*	-17	4	-23
N#Cc1c(NCCN)nc(-c2ccccc2)c2c1CCCC2	.	29*	12	-37	24*	-33
Cn1c(CSCc2ccc(Cl)c(Cl)c2)n[nH]c1=S	5	8	6	-6	1	-1
CC1CCOC2(O1)C(=O)Nc1ccccc12 (centres undefined)	2	2	.	-1	.	-6
O=C(Oc1ccc2ccccc2c1Cl)N1CCCCCC1	-3	7	30*	-12	5	12
CC(C)CN(CC(C)C)C(=O)Nc1ccccc1F	-25	1	.	3	.	12
CN(C)c1ccc(/C=N/NC(=O)CN(c2cccc(Cl)c2)S(C)(=O)=O)cc1Br	0	4	10	1	2	10
CCn1c(SCC(=O)Nc2nc3ccc(OC)cc3s2)nc2c1c(=O)n(C)c(=O)n2C	6	-1	27*	-10	3	0
CSc1nc(N)nc(SCCS(=O)(=O)c2ccc(Cl)cc2)c1C#N	-1	1	78*	-52	7	-11
O=C(O)CCc1ccc(-c2ccc(F)cc2)n1Cc1ccco1	-9	-10	1	80*	0	71*
COc1cccc(NC(=O)c2ccc(NC(C)=O)cc2)c1	-4	-1	15	-11	1	-11
